Measured values collected from several papers.
Each line is one published result; the experiments were not run side by side.
Effect on: cell growth or viability

| SMILES | cell line | test | conditions | endpoint | result |
| --- | --- | --- | --- | --- | --- |
| CC(=O)OC1c2c(ccc3ccc(=O)oc23)OC(C)(C)C1OC(=O)C(C)(O)C(C)O (stereo not drawn) | MCF7 | WST-1 |  | IC50 | 6.1 µM |
| C=C(C)[C@@H]1CC[C@]2(C(=O)O)CC[C@]3(C)[C@H](CC[C@@H]4[C@@]5(C)CC[C@H](O)C(C)(C)[C@@H]5CC[C@]43C)[C@@H]12 | WS1 |  | 48 h | IC50 | 36 µM |
| C[C@@H]1[C@H](O)[C@@H](C)/C=C/C=C/C=C/C=C/C=C/C=C/C=C/[C@H](O[C@@H]2O[C@H](C)[C@@H](O)[C@H](N)[C@@H]2O)C[C@@H]2O[C@](O)(C[C@@H](O)C[C@@H](O)[C@H](O)CC[C@@H](O)C[C@@H](O)CC(=O)O[C@H]1C)C[C@H](O)[C@H]2C(=O)O | THP-1 | MTT | 72 h | CC50 | 3.6 µM |
| OC[C@@H]1[C@@H](O)[C@H](O)[C@@H](O)CN1CC/C=C/CCOc1cc(F)ccc1F | MDBK | MTT |  | CC50 | > 500 µM |
| CC(C)(C)CC(C)(C)Nc1c(-c2ccccc2)nc2ncccn12 | MCF7 | MTT | 25 µM, 48 h | viability | 44.9% |
| Cc1cn([C@H]2C[C@H](N=[N+]=[N-])[C@@H](CO)O2)c(=O)[nH]c1=O | TZM-bl | MTT | 48 h | CC50 | > 200 µg/mL |
| CC1(C)CC[C@]2(C)CC[C@]3(C)[C@H]4CC=C5[C@@H](CC[C@H](O)C5(C)C)[C@]4(C)CC[C@@]3(C)[C@@H]2C1 | HEp-2 | WST-1 |  | IC50 | 48.1 µM |
| C=C(C)[C@H](CC=C(C)C)Cc1c(O)cc(O)c2c1O[C@H](c1ccc(O)cc1O)CC2=O | MCF7 | MTT | 48 h | IC50 | 19.2 µM |
| CC(=O)O[C@@H]1c2c(ccc3ccc(=O)oc23)OC(C)(C)[C@@H]1OC(=O)C1(C)OC1C (stereo partly drawn) | HEp-2 | WST-1 |  | IC50 | 36.4 µM |
| O=[N+]([O-])c1ccc(-c2nc3cc(F)ccc3[nH]2)o1 | HEp-2 | resazurin | 72 h | CC50 | 3.1 µM |
| Cc1nc(C(CN)NC(=O)C(=O)Nc2ccc3c(c2)OCO3)sc1CO (stereo not drawn) | TZM-bl | MTS | 72 h | CC50 | ≥ 750 µM |
| C/C(=C\C(=O)OCCCCCCCCC(=O)O)C[C@@H]1OC[C@H](C[C@@H]2O[C@H]2[C@@H](C)[C@H](C)O)[C@@H](O)[C@H]1O | TZM-bl |  |  | CC50 | > 100 µM |
| CCCCCCCCCCCCCCCCOP(=O)([O-])OCC[N+](C)(C)C | THP-1 |  | 72 h | CC50 | > 40 µM |
| C/C=C(/C)C(=O)O[C@@H]1[C@H](OC(C)=O)c2c(ccc3ccc(=O)oc23)OC1(C)C | HEp-2 | WST-1 |  | IC50 | 53.5 µM |
| Cc1cccc2nc(-c3ccc([N+](=O)[O-])o3)[nH]c12 | HEp-2 | resazurin | 72 h | CC50 | 1.7 µM |
